Data from ChEMBL document CHEMBL3351715, “Methylenedioxy flavonoids: assessment of cytotoxic and anti-cancer potential in human leukemia cells” (Eur J Med Chem, 2014).
Calls of active or inactive are those of the source. The calls are words filed in the database; no cut-off is given here.

Columns and labels:
[1] = system: K562; test: Cytostatic effect against human K562 cells at >30 uM after 72 hrs by trypan blue staining assay; format: functional, cell-based
Summary of the method: (§1)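 Trypan blue exclusion count of Jurkat, U937 or K562 cells (RPMI, 10% FCS, 37 °C, 5% CO2, 10 days' culture after thawing) exposed to compound from DMSO stock; controls received equal DMSO. Proliferation expressed relative to control; mean ± SD of three determinations, Student's t-test with p<0.05 taken as significant.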

[2] = system: U-937; test: Cytotoxicity against human U937 cells assessed as inhibition of cell viability at 20 uM after 72 hrs by trypan blue staining assay; format: functional, cell-based
[3] = system: PBMC; test: Cytotoxicity against human PBMC assessed as reduction in cell viability at 10 to 50 after 24 to 72 hrs by CellTiter-Glo luminescent cell viability assay; format: cell-based
Summary of the method: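 PBMCs isolated from healthy donor buffy coats (blood diluted 1/3 in RPMI, Ficoll, 400 × g, 20 min), kept 24 h at 37 °C, 5% CO2, then treated 24–72 h. ATP read by CellTiter-Glo luminescence (10 min, dark, RT), normalized to untreated control (%); etoposide positive control; mean ± SD, n=3.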

[4] = system: Jurkat; test: Cytotoxicity against human Jurkat cells assessed as reduction in cell viability after 72 hrs by CellTiter-Glo luminescent cell viability assay; format: functional, cell-based
Summary of the method: (§2)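 Leukemia cells in RPMI/10% FCS at 37 °C, 5% CO2 treated for 24, 48 or 72 h. Equal volume of CellTiter-Glo reagent added, 10 min in the dark at RT, ATP luminescence converted to viable cell number. Normalized to untreated control (%), etoposide as positive control; mean ± SD of three determinations; IC50 from concentration-response.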

[5] = Cytotoxicity against human U937 cells assessed as cell viability at 10 uM after 72 hrs by trypan blue staining assay; conditions: U-937, 72 h
[6] = system: Jurkat; test: Cytotoxicity against human Jurkat cells assessed as cell viability at 10 uM after 72 hrs by trypan blue staining assay
[7] = system: K562; test: Cytotoxicity against human K562 cells assessed as reduction in cell viability after 72 hrs by CellTiter-Glo luminescent cell viability assay; format: functional, cell-based; conditions: K562, 72 h; summary of the method: as §2
[8] = system: K562; test: Cytotoxicity against human K562 cells assessed as inhibition of cell proliferation at 20 uM after 72 hrs by trypan blue staining assay; format: functional, cell-based; summary of the method: as §1
[9] = Cytotoxicity against human U937 cells assessed as reduction in cell viability after 72 hrs by CellTiter-Glo luminescent cell viability assay; format: functional, cell-based; conditions: U-937, 72 h; summary of the method: as §2
[10] = system: Jurkat; test: Induction of apoptosis in human Jurkat cells assessed as caspase-7 cleavage at 20 uM after 48 hrs Western blotting method; format: functional, cell-based
Summary of the method: (§3)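 Jurkat cells (10⁷ per sample) treated up to 48 h, lysed on ice in hypertonic detergent buffer with protease inhibitors, cleared at 15,000 × g, 15 min, 4 °C. Separated by 10% SDS-PAGE, transferred to nitrocellulose, probed with anti-caspase 3 or anti-caspase 7 (1/1000) and HRP secondary; β-actin loading control.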

[11] = system: Jurkat; test: Induction of apoptosis in human Jurkat cells assessed as caspase-3 cleavage at 20 uM after 48 hrs Western blotting method; format: functional, cell-based; summary of the method: as §3
[12] = system: K562; test: Cytotoxicity against human K562 cells assessed as inhibition of cell proliferation at 10 to 50 uM after 8 to 72 hrs by trypan blue staining assay; format: functional, cell-based; summary of the method: as §1
[13] = system: Jurkat; test: Cytotoxicity against human Jurkat cells assessed as inhibition of cell proliferation at 50 uM after 72 hrs by trypan blue staining assay; format: functional; summary of the method: as §1
[14] = Cytotoxicity against human U937 cells assessed as reduction in cell viability at 10 to 50 uM after 72 hrs by CellTiter-Glo luminescent cell viability assay; format: functional, U-937; summary of the method: as §2
[15] = system: Jurkat; test: Cytotoxicity against human Jurkat cells assessed as inhibition of cell proliferation after 72 hrs by trypan blue staining assay; format: functional, cell-based; summary of the method: as §1
[16] = system: Jurkat; test: Cytotoxicity against human Jurkat cells assessed as reduction in cell viability after 24 to 72 hrs by CellTiter-Glo luminescent cell viability assay; format: functional, cell-based; summary of the method: as §2
[17] = system: K562; test: Cytotoxicity against human K562 cells assessed as reduction in cell viability after 24 to 72 hrs by CellTiter-Glo luminescent cell viability assay; format: functional, cell-based; summary of the method: as §2
[18] = Cytotoxicity against human U937 cells assessed as inhibition of cell proliferation at 30 uM after 72 hrs by trypan blue staining assay; format: functional; conditions: U-937, 72 h; summary of the method: as §1
[19] = Cytotoxicity against human U937 cells assessed as reduction in cell viability at 10 to 50 uM after 48 hrs by CellTiter-Glo luminescent cell viability assay; format: functional, U-937; summary of the method: as §2

SMILES	viability at 10 µM [5] [%]	viability at 10 µM [6] [%]	other results
COc1ccccc1/C=C/C(=O)c1ccc2c(c1O)OCO2	55.4	59	Activity [1]: Active; inhibition [2]: Active; Activity [3]: Non-toxic; IC50 [4]: 13.7 µM; IC50 [7]: 42.3 µM; inhibition [8]: Active; IC50 [9]: 11.4 µM; Activity [10]: Active; Activity [11]: Active
COc1ccccc1-c1cc(=O)c2ccc3c(c2o1)OCO3	82.7	91.6	
COc1ccc(/C=C/C(=O)c2ccc3c(c2O)OCO3)cc1OC	69.3	77.5	
COc1ccc(-c2cc(=O)c3ccc4c(c3o2)OCO4)cc1OC	82.5	87.9	
COc1ccc(C2CC(=O)c3ccc4c(c3O2)OCO4)cc1 (configuration not stated)	81.7	88.2	
COc1cc(C2CC(=O)c3ccc4c(c3O2)OCO4)cc(OC)c1OC (configuration not stated)	68.3	69.7	
COc1cc(-c2cc(=O)c3ccc4c(c3o2)OCO4)cc(OC)c1OC	90.5	76	
COc1ccc(/C=C/C(=O)c2ccc3c(c2O)OCO3)cc1	80.9	80.6	
COc1ccc(C2CC(=O)c3ccc4c(c3O2)OCO4)cc1OC (configuration not stated)	80.4	74.9	
COc1ccc(-c2cc(=O)c3ccc4c(c3o2)OCO4)cc1	76.5	81.2	
COc1ccccc1C1CC(=O)c2ccc3c(c2O1)OCO3 (configuration not stated)	74	83.2	
COc1cc(/C=C/C(=O)c2ccc3c(c2O)OCO3)cc(OC)c1OC	64.4	56.1	inhibition [12]: inactive; inhibition at 50 µM [13]: 70%; Activity [3]: Non-toxic; inhibition (INH) [14]: 20%; inhibition [15]: Dose-dependent effect; inhibition [16]: Dose-dependent effect; inhibition [17]: inactive; inhibition at 30 µM [18]: 41%; inhibition (INH) [19]: 35%
